Data published in ChEMBL document CHEMBL1152615, “Cytosporones, coumarins, and an alkaloid from the endophytic fungus Pestalotiopsis sp. isolated from the Chinese mangrove plant Rhizophoramucronata” (Bioorg Med Chem, 2009).
Calls of active or inactive are those of the source.

Assays:
Assay type in all cases: functional, cell-based
HeLa = experiment: Cytotoxicity against human HeLa cells
Outline: (§1)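 MTT assay. Cells kept in RPMI-1640 with Na-carbonate (pH 7.2) plus 10% FCS, at 37 °C under humidified 5% CO2/95% air. Seeded at 1500 cells/mL and exposed for 72 h to compounds in DMSO at several concentrations, with an initial test concentration of 10 µg/mL. MTT added for 3 h, then DMSO for 1 h to lyse cells; absorbance read at 595 nm. Negative control was medium with 0.1% EGMME/DMSO.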

L5178Y = experiment: Cytotoxicity against mouse L5178Y cells; outline: as §1
PC-12 = experiment: Cytotoxicity against rat PC12 cells; outline: as §1

Measured: Activity

COc1cc(O)c2oc(=O)c(CC(O)CO)cc2c1 (centres undefined)
inactive: all assays above

CC(=O)OCCCCCCCC1OC(=O)Cc2cc(O)cc(O)c21 (centres undefined)
inactive: all assays above

CCCCCCCC1OC(=O)Cc2cc(O)cc(O)c21 (centres undefined)
inactive: all assays above

COc1cc(O)cc2cc(CO)c(=O)oc12
inactive: all assays above

CC(O)CCCCCC1OC(=O)Cc2cc(O)cc(O)c21 (centres undefined)
inactive: all assays above

COc1cc(OC)c2oc(=O)c(CC(O)CO)cc2c1 (centres undefined)
inactive: all assays above

COc1cc(OC)c2oc(=O)c(CO)cc2c1
inactive: all assays above

CC(=O)OC(C)CCCCCC1OC(=O)Cc2cc(O)cc(O)c21 (centres undefined)
inactive: all assays above

CCOC(=O)Cc1cc(O)cc(O)c1C(=O)CCCCCC(C)O (centres undefined)
inactive: all assays above

CCCCCCCC(=O)c1c(O)cc(O)cc1CC(=O)OC
inactive: all assays above

COC(=O)Cc1cc(O)cc(O)c1C(=O)CCCCCC(C)O (centres undefined)
inactive: all assays above

COc1cc(OC)c2oc(=O)c(C(O)C(C)O)cc2c1 (centres undefined)
inactive: all assays above

COc1cc(OC)c2oc(=O)c(CC(C)O)cc2c1 (centres undefined)
inactive: all assays above
